Laboratory results taken from ChEMBL document CHEMBL3045256, “Design, synthesis, structure, and acaricidal/insecticidal activity of novel spirocyclic tetronic acid derivatives containing an oxalyl moiety” (2011).

Columns and labels:
Assay type in all cases: functional
[1] = tested on: Tetranychus cinnabarinus; assay: Acaricidal activity against eggs of Tetranychus cinnabarinus (carmine spider mite) in sieva bean leaves assessed as mortality at 5 mg/kg at 25 +/-1 degC treated for 3 secs measured after 4 days; conditions: 96 h
[2] = tested on: Tetranychus cinnabarinus; assay: Acaricidal activity against larvae of Tetranychus cinnabarinus (carmine spider mite) in sieva bean leaves assessed as mortality at 10 mg/kg at 25 +/-1 degC treated for 3 secs measured after 4 days; conditions: 96 h
[3] = tested on: Mythimna separata; assay: Stomach toxicity against fourth-instar larval stage of Mythimna separata (Oriental armyworm) in compound-pretreated corn leaves assessed as mortality at 600 mg/kg at 25 +/-1 degC after 4 days
In short: (§1)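 Foliar application to oriental armyworm. Single corn leaves were laid on moistened filter paper in Petri dishes. Bioassays were run at 25 ± 1 °C.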

[4] = tested on: Helicoverpa armigera; assay: Stomach toxicity against third-instar larval stage of Helicoverpa armigerain compound-pretreated corn leaves assessed as mortality at 600 mg/kg at 25 +/-1 degC after 4 days by leaf-dip method
In short: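 Leaf-dip assay on cotton bollworm. Corn leaves were dipped in test solution and air-dried. The treated pieces were placed individually into 24-hole boxes. Run at 25 ± 1 °C.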

[5] = tested on: Tetranychus cinnabarinus; assay: Acaricidal activity against larvae of Tetranychus cinnabarinus (carmine spider mite) in sieva bean leaves assessed as mortality at 5 mg/kg at 25 +/-1 degC treated for 3 secs measured after 4 days; conditions: 96 h
[6] = tested on: Ostrinia nubilalis; assay: Stomach toxicity against third-instar larval stage of Ostrinia nubilalis (European corn borer) in corn leaves assessed as mortality at 600 mg/kg at 25 +/-1 degC treated for 3-5 secs before larval infestation after 4 days by leaf-dip method; conditions: 96 h
In short: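 Corn leaf disks (about 5 cm) were dipped for 3–5 s and air-dried. Each disk was placed in a 7 cm glass vessel with 10 third-instar corn borer larvae. Percentage mortality was scored 4 days after treatment. Controls were acetone-treated leaves. Run at 25 ± 1 °C.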

[7] = tested on: Plutella xylostella; assay: Stomach toxicity against third-instar larval stage of Plutella xylostella (diamondback moth) in cabbage leaves assessed as mortality at 200 mg/kg at 25 +/-1 degC treated for 3 secs before larval infestation after 4 days by leaf-dip method; conditions: 96 h
In short: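 Cabbage leaf disks (6 cm × 2 cm) were dipped in test solution for 3 s and air-dried. Each disk was placed in a glass tube and given seven third-instar diamondback moth larvae. Percentage mortality was scored after 4 days. Controls were water and dimethylformamide. Each treatment was done three times at 25 ± 1 °C.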

[8] = tested on: Tetranychus cinnabarinus; assay: Acaricidal activity against eggs of Tetranychus cinnabarinus (carmine spider mite) in sieva bean leaves assessed as mortality at 1 mg/kg at 25 +/-1 degC treated for 3 secs measured after 4 days; conditions: 96 h
[9] = tested on: Mythimna separata; assay: Stomach toxicity against fourth-instar larval stage of Mythimna separata (Oriental armyworm) in compound-pretreated corn leaves assessed as mortality at 100 mg/kg at 25 +/-1 degC after 4 days; in short: as §1
[10] = tested on: Mythimna separata; assay: Stomach toxicity against fourth-instar larval stage of Mythimna separata (Oriental armyworm) in compound-pretreated corn leaves assessed as mortality at 50 mg/kg at 25 +/-1 degC after 4 days; in short: as §1
[11] = tested on: Tetranychus cinnabarinus; assay: Acaricidal activity against eggs of Tetranychus cinnabarinus (carmine spider mite) in sieva bean leaves assessed as mortality at 0.5 mg/kg at 25 +/-1 degC treated for 3 secs measured after 4 days; conditions: 96 h
[12] = tested on: Tetranychus cinnabarinus; assay: Acaricidal activity against larvae of Tetranychus cinnabarinus (carmine spider mite) in sieva bean leaves assessed as mortality at 0.5 mg/kg at 25 +/-1 degC treated for 3 secs measured after 4 days; conditions: 96 h
[13] = tested on: Tetranychus cinnabarinus; assay: Acaricidal activity against eggs of Tetranychus cinnabarinus (carmine spider mite) in sieva bean leaves assessed as mortality at 2.5 mg/kg at 25 +/-1 degC treated for 3 secs measured after 4 days; conditions: 96 h
[14] = tested on: Tetranychus cinnabarinus; assay: Acaricidal activity against larvae of Tetranychus cinnabarinus (carmine spider mite) in sieva bean leaves assessed as mortality at 2.5 mg/kg at 25 +/-1 degC treated for 3 secs measured after 4 days; conditions: 96 h
[15] = tested on: Tetranychus cinnabarinus; assay: Acaricidal activity against larvae of Tetranychus cinnabarinus (carmine spider mite) in sieva bean leaves assessed as mortality at 1 mg/kg at 25 +/-1 degC treated for 3 secs measured after 4 days; conditions: 96 h
[16] = tested on: Tetranychus cinnabarinus; assay: Acaricidal activity against eggs of Tetranychus cinnabarinus (carmine spider mite) in sieva bean leaves assessed as mortality at 0.25 mg/kg at 25 +/-1 degC treated for 3 secs measured after 4 days; conditions: 96 h
[17] = tested on: Tetranychus cinnabarinus; assay: Toxicity ratio of spiromesifen LC50 to compound LC50 for eggs of Tetranychus cinnabarinus (carmine spider mite) treated for 3 secs measured after 4 days
[18] = tested on: Tetranychus cinnabarinus; assay: Acaricidal activity against eggs of Tetranychus cinnabarinus (carmine spider mite) in sieva bean leaves assessed as mortality at 0.05 mg/kg at 25 +/-1 degC treated for 3 secs measured after 4 days; conditions: 96 h
[19] = tested on: Tetranychus cinnabarinus; assay: Ratio of mortality against eggs of Tetranychus cinnabarinus (carmine spider mite) to mortality against larvae of carmine spider mite
[20] = tested on: Tetranychus cinnabarinus; assay: Acaricidal activity against eggs of Tetranychus cinnabarinus (carmine spider mite) in sieva bean leaves assessed as mortality at 25 +/-1 degC treated for 3 secs measured after 4 days
[21] = tested on: Tetranychus cinnabarinus; assay: Acaricidal activity against eggs of Tetranychus cinnabarinus (carmine spider mite) in sieva bean leaves assessed as mortality at 0.1 mg/kg at 25 +/-1 degC treated for 3 secs measured after 4 days; conditions: 96 h

Compound	mortality at 5 mg/kg [1]	mortality at 10 mg/kg [2]	mortality at 600 mg/kg [3]	mortality at 600 mg/kg [4]	mortality at 5 mg/kg [5]	mortality at 600 mg/kg [6]	mortality at 1 mg/kg [8]	mortality at 0.5 mg/kg [11]	mortality at 0.5 mg/kg [12]	mortality at 2.5 mg/kg [13]	mortality at 2.5 mg/kg [14]	mortality at 1 mg/kg [15]	mortality at 0.25 mg/kg [16]	further results
C#CCOC(=O)C(=O)OC1=C(c2c(C)cc(C)cc2C)C(=O)OC12CCCC2	30%	30%	50%	20%	0%	70%								
Cc1cc(C)c(C2=C(OC(=O)C(=O)Oc3ccccc3)C3(CCCC3)OC2=O)c(C)c1	100%	100%		20%	90%	60%	70%	50%	20%	100%	80%	50%		mortality at 200 mg/kg [7]: 60%; mortality at 100 mg/kg [9]: 100%; mortality at 50 mg/kg [10]: 0%
Cc1cc(C)c(C2=C(OC(=O)C(=O)Oc3ccc(Cl)cc3)C3(CCCC3)OC2=O)c(C)c1	100%	100%	70%	30%	90%	50%	90%	80%	0%	100%	70%	60%	60%	
Cc1cc(C)c(C2=C(OC(=O)C(=O)Oc3ccc(C(C)(C)C)cc3)C3(CCCC3)OC2=O)c(C)c1	90%	100%	80%	10%	90%	10%	50%		40%	70%	90%	60%		
CCN(CC)C(=O)C(=O)OC1=C(c2c(C)cc(C)cc2C)C(=O)OC12CCCC2	100%	100%		20%	100%	30%	60%	0%		100%	90%	70%		mortality at 200 mg/kg [7]: 85%; mortality at 100 mg/kg [9]: 100%; mortality at 50 mg/kg [10]: 40%
Cc1cc(C)c(C2=C(OC(=O)C(=O)N(C(C)C)C(C)C)C3(CCCC3)OC2=O)c(C)c1	100%	100%	50%	40%	80%	80%	100%	100%		100%	40%		80%	RatioLC50 [17]: 1.4; mortality at 0.05 mg/kg [18]: 10%; Ratio [19]: 25; LC50 [20]: 0.1147 mg/kg; mortality at 0.1 mg/kg [21]: 40%
Cc1cc(C)c(C2=C(OC(=O)C(=O)N3CCCCC3)C3(CCCC3)OC2=O)c(C)c1	100%	100%	40%	30%	90%	40%	100%	100%		100%	70%		100%	RatioLC50 [17]: 2.3; mortality at 0.05 mg/kg [18]: 30%; Ratio [19]: 25; LC50 [20]: 0.0675 mg/kg; mortality at 0.1 mg/kg [21]: 60%
